Scp-1 inhibitor: blocks human Scp-1 phosphatase activity; AID 493091; Q9GZU7; inhibition, % at 20 µM; Recombinant Scp1, phosphopeptide, malachite green phosphate absorbance; hit rate 0.88% among 340,000;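 active = inhibition above about 50% at 20 µM, limit read from the data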
Target sequence (Q9GZU7 76-261 limits assumed): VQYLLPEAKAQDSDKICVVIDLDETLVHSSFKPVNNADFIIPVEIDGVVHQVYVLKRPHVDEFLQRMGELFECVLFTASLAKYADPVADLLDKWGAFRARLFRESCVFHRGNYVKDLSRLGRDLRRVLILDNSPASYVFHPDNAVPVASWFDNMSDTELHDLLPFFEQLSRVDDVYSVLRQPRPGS
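Test system – truncated SCP-1 phosphatase (76-261aa) · Reagent – Phosphorylated 17-residue peptide substrate · Incubation – 45 min room-temperature reaction, 5 min colour, 30 min stabiliser · Detection – colorimetric phosphate reagent with accelerator and stabiliser, absorbance at 630 nm · Measure – % inhibition at 20 µM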
LMPTP inh: blocks human LMPTP phosphatase; recombinant LMPTP-A, OMFP fluorogenic substrate, fluorescence intensity; inhibition, % at 20 µM; hit rate 0.22% among 360,000; AID 651560;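 active = compounds that cut the enzyme signal by at least half of the control window in the single-dose screen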
Target sequence (P24666 whole entry, looked up): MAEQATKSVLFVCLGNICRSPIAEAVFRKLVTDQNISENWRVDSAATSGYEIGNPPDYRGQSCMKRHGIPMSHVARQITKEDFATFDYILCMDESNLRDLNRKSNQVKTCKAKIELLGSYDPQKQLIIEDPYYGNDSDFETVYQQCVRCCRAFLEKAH
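Material: LMPTP-A; amount: 0.625 nM enzyme; doses: single 20 µM dose; times: reaction 50 min, room temperature, dark; technique: fluorescence intensity of OMFP turnover product; benchmarks: no-enzyme and uninhibited controls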
STEP block: blocks human striatal-enriched tyrosine phosphatase; AID 588621; inhibition, % at 20 µM; recombinant STEP, OMFP fluorogenic substrate, fluorescence; hit rate 0.25% among 360,000; P54829;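 active = inhibition at 20 µM, scaled per plate between control wells, above about 37%, limit read from the data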
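Measure: Control-normalized % inhibition with plate pattern correction | Test system: STEP phosphatase, cell-free reaction | Medium: pH 6.0 Bis-Tris with DTT and Tween 20 | Technique: Fluorescence, 480/540 nm | Times: Reaction 20 min, ambient temperature | Doses: Single compound dose of 20 µM, 1% DMSO final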
SUMO1 PPI mod: SUMO1-SIM interaction modulation | P63165 | SUMO1 binding to a labelled peptide, TR-FRET, 1 h | inhibition, % at 20 µM | hit rate 0.33% among 360,000 | AID 602429; in the data active = inhibition above about 37%
Target sequence (P63165 whole entry, looked up): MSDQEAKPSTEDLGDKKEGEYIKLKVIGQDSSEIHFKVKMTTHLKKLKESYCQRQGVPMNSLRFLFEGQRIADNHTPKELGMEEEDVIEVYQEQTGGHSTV
DNMT1 inh: DNMT1 (human) enzyme inhibition; inhibition (reported as % activation of signal), % at 10 µM; AID 588458; hit rate 0.83% among 360,000; DNMT1 molecular beacon, Hinp1I cleavage, fluorescence; P26358; in the data active = inhibition above about 50%
Each line names hits and unclear results; the compound was inactive in the other large screens; ! = not confirmed by another sample. Sampled rows, rich in hits. Any-hit rate of the full collection: about 1.7%.

O=C(Cc1ccccc1)NCC(=O)OCc1ccc([N+](=O)[O-])cc1	none
Cc1cccc(NC(=S)N(CCCN2CCOCC2)C(C)c2cc3ccccc3o2)c1 (stereo unspecified)	none
COc1ccc(S(=O)(=O)NCc2cccnc2)cc1NC(=O)c1ccccc1C	DNMT1 inh 53
NNc1ccc([N+](=O)[O-])c2[nH][nH]c(=O)c12	LMPTP inh 84, STEP block 96, SUMO1 PPI mod 99, DNMT1 inh 85 (no result: Scp-1 inhibitor)
O=C(CSc1nnc(CNC(=O)c2cccs2)o1)Nc1ccccc1F	none
NC(=S)N=Nc1ccc(NN=C(N)N)cc1	STEP block 84
CCN=C(N/N=C/c1ccc([N+](=O)[O-])cc1)SC	Scp-1 inhibitor 104
Cn1c(CCN2CCOCC2)nc2cc(NC(=O)COc3ccc([N+](=O)[O-])cc3)ccc21	none
COc1ccc(/C=C2\C(=O)NC(=S)N2C(=O)c2ccc(C)cc2)cc1	none
OCCNc1nc(-c2ccccc2)c2cc(Br)ccc2n1	none
Cc1oc(-c2cc(F)ccc2F)nc1CN1CCC(C(=O)N2CCOCC2)CC1	SUMO1 PPI mod 43.9
Cc1nc(NC(=O)CC(C)C)sc1-c1csc(Nc2ccc(Cl)cc2Cl)n1	none
O=C(COC(=O)c1ccc(Br)o1)Nc1nc2c(F)c(F)c(F)cc2s1	LMPTP inh 60
Cc1cc2c(cc1C)NC1(C(=O)Nc3ccccc31)C1=C(CC(C)(C)CC1=O)N2 (stereo unspecified)	SUMO1 PPI mod 51
Cn1c(CC(=O)NNC(=O)c2ccc(Cl)nc2)nc2ccccc21	none
O=S(=O)(O)c1cc(O)c(N=Nc2ccc(O)cc2O)c2ccccc12	Scp-1 inhibitor 61, SUMO1 PPI mod 44, DNMT1 inh 55
O=C(CSc1n[nH]c(=O)[nH]c1=O)Nc1ccc2c(c1)C(=O)c1ccccc1C2=O	Scp-1 inhibitor 82, LMPTP inh 69, STEP block 88, SUMO1 PPI mod 96
C=C(C)C(=O)Nc1cccc(C2=NOC3(C2)C[C@H](C(N)=O)N(C(=O)CC#N)C3)c1 (stereo partly specified)	Scp-1 inhibitor 57 (no result: LMPTP inh, STEP block, SUMO1 PPI mod, DNMT1 inh)
COC(=O)CN1C(=O)N/C(=C/c2ccc(OC)cc2)C1=O	none
CCCCCC(=O)Nc1nc(C)c(-c2csc(Nc3cc(OC)ccc3OC)n2)s1	none
Cc1cc2nc3s/c(=C/c4ccc(-c5ccccc5C(=O)O)o4)c(=O)n3c2cc1C	Scp-1 inhibitor 97.8
CN(Cc1cccc(F)c1)C(=O)Cc1ccc(S(=O)(=O)N2CCOCC2)s1	none
CCOc1ccc(NC(=O)c2ccc(CNc3c(N4CCCC4)c(=O)c3=O)cc2)cc1	SUMO1 PPI mod 45
CC1CCN(C(=S)NC(=O)c2ccc(C(C)(C)C)cc2)CC1	SUMO1 PPI mod 44.6
COc1cccc(C(=O)Nc2ccccc2C(=O)N2CCCC2)c1	none
O=C1C=C(N2CCCCC2)c2ccccc2C1=O	SUMO1 PPI mod 66.0, DNMT1 inh 88.8
Cc1cc(C(=O)NNC(=O)c2ccc(C)c([N+](=O)[O-])c2)c(C)o1	none
CCOC(=O)c1c(NC(=O)c2ccco2)n(C2CCCCC2)c2nc3ccccc3nc12	SUMO1 PPI mod 40
O=C1CCCN1CCCNS(=O)(=O)c1ccc(Br)cc1	none
NS(=O)(=O)c1ccc(N=C2C(=O)Nc3ccccc32)cc1	none
C=C(C)C(=O)Nc1ccc2c(c1)OCCOCCOCCO2	Scp-1 inhibitor 96.9, STEP block 63.5, SUMO1 PPI mod 57.4, DNMT1 inh 89.5
O=C(CCN1C(=O)/C(=C\c2ccccc2)SC1=S)NNC(=O)c1ccccc1O	none
O=C(O)CCC(C(=O)O)N1C(=O)C2C3CCC(C3)C2C1=O (stereo unspecified)	none (no result: Scp-1 inhibitor)
CCOC(=O)c1sc(NC(=O)c2ccc(OC)cc2)nc1C	SUMO1 PPI mod 55.3
Cn1c(NC(=O)C2CC2)cc(=O)n(C)c1=O	none
O=C(NN1C(=O)/C(=C/c2ccc(O)c(O)c2)SC1=S)c1ccccc1	DNMT1 inh 50.3
COc1ccc(C(=O)Nc2nc3cc4c(cc3s2)OCCO4)c(OC)c1	SUMO1 PPI mod 47
CN(Cc1c(C(=O)N/N=C/c2ccccc2O)nnn1-c1nonc1N)C1CCCCC1	DNMT1 inh 59.2 (no result: Scp-1 inhibitor)
Cc1csc2ncc(C(=O)N3CCc4ccccc43)c(=O)n12	none
O=C(C[n+]1ccc(CCSc2ccc(F)cc2)cc1)c1ccccc1	LMPTP inh 54
Cc1csc2nc(O)c(C(=O)NCc3ccc4c(c3)OCO4)c(=O)n12	LMPTP inh 52.8
C=C(CC[C@@H](O)C(C)(C)O)[C@H]1CC[C@]2(C)[C@@H]1CCC1[C@@]3(C)CCC(=O)C(C)(C)C3CC[C@]12C (stereo partly specified)	none
O=c1c2cc(F)ccc2sn1-c1ccccc1	Scp-1 inhibitor 92
Cn1cc(Br)c(-c2cccc(NC(=O)CCCC(=O)O)c2)n1	none
CN(C)c1ccc(/C=C/c2nc3ccccc3c(=O)n2-c2ccc(C(=O)O)cc2)cc1	Scp-1 inhibitor 64
O[C@@H]1CN(Cc2cccs2)[C@@H](c2ccc(Cl)cc2)C[C@H]1n1cc(-c2ccc(F)cc2)nn1	none (no result: Scp-1 inhibitor)
CC(C)c1ccc(S(=O)(=O)N2CCN(CC(=O)c3ccc(O)c(O)c3)CC2)cc1	LMPTP inh 68 (no result: Scp-1 inhibitor)
CCOC(=O)CSc1nnc(-c2cc(OC)c(OC)c(OC)c2)o1	none
CN(C)c1ccc(C=Cc2nccc3ccccc23)cc1	DNMT1 inh 68.7 (no result: Scp-1 inhibitor)
O=C(COC(=O)c1nc(Cl)ccc1Cl)Nc1ccc2[nH]c(=O)[nH]c2c1	SUMO1 PPI mod 63
COc1ccc(C(=O)Nc2nc3cc4c(cc3s2)OCO4)c(OC)c1	SUMO1 PPI mod 60
O=[N+]([O-])c1cc(CN2CCOCC2)c2cccnc2c1O	Scp-1 inhibitor 66 (no result: LMPTP inh, STEP block, SUMO1 PPI mod, DNMT1 inh)
Nc1nc(SCc2ccccc2)c2ncn(C3OC(CO)C(O)C3O)c2n1 (stereo unspecified)	none
CN(C)c1ccc(/C=C/c2cc[n+](C)cc2)cc1	Scp-1 inhibitor 95.9
O=C(COc1ccccc1Cl)NCc1ccco1	none
Oc1ccc2ccccc2c1C=NC12CN3CCN(CN(C3)C1)C2	SUMO1 PPI mod 54
C[C@H](CO)N1C[C@H](C)[C@@H](CN(C)C(=O)Nc2ccccc2)Oc2ccc(NC(=O)CCN3CCOCC3)cc2C1=O	none
CCC(=O)N(Cc1cc(=O)[nH]c2ccccc12)c1ccc(C)cc1	none
Cc1ccc(NC(=O)COc2ccccc2C(=O)NCc2ccccc2)cc1	none
O=C(NN1C(=O)CSC1=S)C(=O)NN1C(=O)CSC1=S	Scp-1 inhibitor 55, SUMO1 PPI mod 40, DNMT1 inh 58

Source: PubChem BioAssay
